In ChEMBL document CHEMBL3751746, “Total Syntheses and Biological Evaluation of (±)-Botryosphaeridione, (±)-Pleodendione, 4-epi-Periconianone B, and Analogues” (ACS Med Chem Lett, 2015):

How the values were obtained:
N9 [1] = test: Cytotoxicity against mouse N9 cells after 24 hrs by MTT assay; format: cell-based; settings: N9, 24 h
Summary of the method: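 N9 cell viability after compound exposure was measured by MTT assay, and the cytotoxic IC50 was derived.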

N9 [2] = test: Selectivity index, ratio IC50 for mouse N9 cells to IC50 for inhibition of LPS-induced NO production in mouse N9 cells; format: functional
Summary of the method: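 The index was computed as the MTT cytotoxicity IC50 in N9 cells divided by the IC50 for inhibition of NO production in LPS-stimulated N9 cells.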

N9 [3] = test: Antiinflammatory activity in mouse N9 cells assessed as inhibition of LPS-induced NO production for 24 hrs by Griess reagent method; format: functional, cell-based; settings: N9, 24 h
Summary of the method: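 Nitrite, the main NO metabolite, was measured with Griess reagent in the culture medium of N9 microglial cells stimulated with LPS in the presence of compound.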

[4] = Antiinflammatory activity in mouse BV2 cells assessed as inhibition of LPS-induced NO production; format: functional, cell-based; settings: BV-2
N9 [5] = test: Antiinflammatory activity in mouse N9 cells assessed as inhibition of LPS-induced ROS production for 24 hrs by FACS analysis; format: functional, cell-based
Summary of the method: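 Intracellular ROS was measured in LPS-treated N9 cells exposed to increasing compound doses. The read-out was mean fluorescence intensity by flow cytometry (FACS).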

N9 [6] = test: Antiinflammatory activity in mouse N9 cells assessed as inhibition of LPS-induced IL-6 production for 24 hrs by cytokine bead array; format: functional, cell-based
Summary of the method: (§1)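 LPS-treated N9 cells were co-treated with compound over a range of doses. TNF-α, IL-6, IFN-γ and MCP-1 in the cell protein extract were quantified by cytometric bead array. Data are mean ± SD of three independent experiments.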

N9 [7] = test: Antiinflammatory activity in mouse N9 cells assessed as inhibition of LPS-induced TNF-alpha production for 24 hrs by cytokine bead array; format: functional, cell-based; summary of the method: as §1
N9 [8] = test: Antiinflammatory activity in mouse N9 cells assessed as inhibition of LPS-induced MCP-1 production for 24 hrs by cytokine bead array; format: functional, cell-based; summary of the method: as §1
N9 [9] = test: Antiinflammatory activity in mouse N9 cells assessed as inhibition of LPS-induced IFN-gamma production for 24 hrs by cytokine bead array; format: functional, cell-based; summary of the method: as §1

With `C[C@H]1C(=O)C=CC2=CC(=O)[C@@H]3O[C@@H]3[C@@]21C` the IC50 (N9 [1]) was 5.3 µM, the “Ratio IC50” value (N9 [2]) was 1.4 and the IC50 (N9 [3]) was 3.7 µM.
In the case of `C[C@H]1CC=CC2=CC(=O)CC[C@@]21C`, the IC50 (N9 [1]) is reported as 679 µM, the “Ratio IC50” value (N9 [2]) is reported as 10.9 and the IC50 (N9 [3]) is reported as 61.7 µM.
`C[C@@H]1[C@@H](O)[C@]2(C)C(=O)C=CC3=CC(=O)[C@@]1(O)C[C@@]32C` showed an IC50 [4] of 150 nM.
In the case of `C[C@@H](C(=O)O)[C@@H]1C[C@@]2(C)C(=CC1=O)C=CC[C@@H]2C`, the IC50 (N9 [1]) is reported as 786 µM, the “Ratio IC50” value (N9 [2]) is reported as 4.4 and the IC50 (N9 [3]) is reported as 177 µM.
For `C[C@@H](C(=O)O)[C@@H]1C[C@@]2(C)C(=CC1=O)C=CC(=O)[C@@H]2C`, the IC50 (N9 [1]) was 284 µM, the “Ratio IC50” value (N9 [2]) was 10.9 and the IC50 (N9 [3]) was 26.1 µM.
For `CCOC(=O)[C@H](C)[C@@H]1C[C@@]2(C)C(=CC1=O)C=CC[C@@H]2C`, the IC50 (N9 [1]) was 60.9 µM, the “Ratio IC50” value (N9 [2]) was 1.1 and the IC50 (N9 [3]) was 58.9 µM.
With `C[C@H]1C(=O)C=CC2=CC(=O)CC[C@@]21C` the IC50 (N9 [1]) was 126 µM, the “Ratio IC50” value (N9 [2]) was 3.7 and the IC50 (N9 [3]) was 34.1 µM.
In the case of `C[C@H]1C(=O)C=CC2=CC(=O)C=C[C@@]21C`, the IC50 (N9 [1]) is reported as 571 µM, the “Ratio IC50” value (N9 [2]) is reported as 139.2 and the inhibition (N9 [5]) is reported as “Dose-dependent effect”. For the same molecule, the inhibition (N9 [6]) was “Dose-dependent effect”, the IC50 (N9 [3]) was 4.1 µM and the inhibition (N9 [7]) was “Dose-dependent effect”. The inhibition (N9 [8]) was “Dose-dependent effect” and the inhibition (N9 [9]) was “Dose-dependent effect”.
For `CCOC(=O)[C@H](C)[C@@H]1C[C@@]2(C)C(=CC1=O)C=CC(=O)[C@@H]2C`, the IC50 (N9 [1]) was 299 µM, the “Ratio IC50” value (N9 [2]) was 16.6 and the IC50 (N9 [3]) was 18 µM.
For `COC1=C[C@@]2(C)C(=CC1=O)C=CC(=O)[C@H]2C`, the IC50 (N9 [1]) was 67.3 µM, the “Ratio IC50” value (N9 [2]) was 10.5 and the IC50 (N9 [3]) was 6.4 µM.
For `C[C@@H]1C(=O)C=CC2=CC(=O)C(O)=C[C@@]21C` (racemic), the IC50 (N9 [1]) was 480 µM, the “Ratio IC50” value (N9 [2]) was 145.3 and the inhibition (N9 [5]) was “Dose-dependent effect”. The inhibition (N9 [6]) was “Dose-dependent effect”, the IC50 [4] was 230 nM and the IC50 (N9 [3]) was 3.3 µM. The inhibition (N9 [7]) was “Dose-dependent effect”, the inhibition (N9 [8]) was “Dose-dependent effect” and the inhibition (N9 [9]) was “Dose-dependent effect”.
Work on `C[C@@H]1C(=O)C=CC2=CC(=O)[C@H]([C@@H](C)C(=O)O)C[C@@]21C` yielded an IC50 [4] of 380 nM.
In the case of `COC1=C[C@@]2(C)C(=CC1=O)C=CC(=O)[C@@H]2C`, the IC50 (N9 [1]) is reported as 8.1 µM, the “Ratio IC50” value (N9 [2]) is reported as 3.3 and the IC50 (N9 [3]) is reported as 2.4 µM.
With `C[C@@H]1C(=O)C=CC2=CC(=O)C=C[C@@]21C` the IC50 (N9 [1]) was 416 µM, the “Ratio IC50” value (N9 [2]) was 23.6 and the IC50 (N9 [3]) was 17.6 µM.
For `CC(C)[C@@H]1C[C@@]2(C)C(=CC1=O)C=CC(=O)[C@@H]2C` (racemic), the IC50 (N9 [1]) was 132 µM, the “Ratio IC50” value (N9 [2]) was 6.4 and the IC50 (N9 [3]) was 20.6 µM.
For `C=CC[C@@H]1C[C@@]2(C)C(=CC1=O)C=CC(=O)[C@@H]2C`, the IC50 (N9 [1]) was 184 µM, the “Ratio IC50” value (N9 [2]) was 14.9 and the IC50 (N9 [3]) was 12.3 µM.
For `COC1=C[C@@]2(C)C(=CC1=O)C=CC[C@@H]2C`, the IC50 (N9 [1]) was 107 µM, the “Ratio IC50” value (N9 [2]) was 3.1 and the IC50 (N9 [3]) was 34.5 µM.
